Screens deposited in PubChem by several laboratories.
JMJD2C inh: inhibitors of GASC-1 histone demethylase, primary screen, biochemical, fluorescence, DELFIA europium; Lysine-specific demethylase 4C (Homo sapiens), Q9H3R0; GST-JMJD2C(1-420) H3K9me3 demethylation; inhibition, % at 2.35 µM; 330,000 tested, 0.069% active; AID 2099, 2009;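 active means more than half of a compound's replicate wells show inhibition beyond 50%, single wells judged on their own value; inconclusive means some, but no more than half, of replicates pass 50% inhibition; inactive means no replicate passes 50% inhibition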;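 further: signal counts dimethyl H3K9 product captured on neutravidin plate; 0% = median of DMSO wells and 100% = 0.3 times that DMSO median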
Target sequence (Q9H3R0 1-420 limits assumed): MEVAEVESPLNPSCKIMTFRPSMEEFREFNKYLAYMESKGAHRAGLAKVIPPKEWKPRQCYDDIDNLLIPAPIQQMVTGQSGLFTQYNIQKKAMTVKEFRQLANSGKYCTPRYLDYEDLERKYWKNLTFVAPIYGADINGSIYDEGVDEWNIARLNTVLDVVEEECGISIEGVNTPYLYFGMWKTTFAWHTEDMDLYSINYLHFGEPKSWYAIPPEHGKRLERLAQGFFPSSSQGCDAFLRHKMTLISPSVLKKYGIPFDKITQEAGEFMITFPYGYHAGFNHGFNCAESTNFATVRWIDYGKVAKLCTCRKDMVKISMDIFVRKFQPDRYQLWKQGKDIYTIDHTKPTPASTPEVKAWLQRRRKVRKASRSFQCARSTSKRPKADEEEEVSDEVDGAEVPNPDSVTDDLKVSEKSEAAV
aDG glyco act: activators of alpha-DG glycosylation, primary screen, uHTS, Pro5-aDG cells, AlphaScreen; alpha-DG glycosylation AlphaScreen (IIH6); 0% Pro5, 100% B10-LARGE cell signal; activation, % at 10 µM; 360,000 tested, 0.22% active;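 active means activation of at least 8% versus controls, or a plate z-score of at least 8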;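 further: Pro5 are CHO cells carrying HIG-tagged alpha-DG that lacks glycosylation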
Lipid droplet: inhibitors of hepatocyte lipid droplet formation, primary screen, imaging, high-throughput imaging, BODIPY stain. AML12 mouse hepatocytes, oleate lipid droplets. 240,000 tested, 0.4% active. inhibition, % at 6.5 µM;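 active means lipid droplet intensity inhibited by at least 50%, with more than 500 cells counted; inconclusive means wells with under 300 cells, treated as cytotoxic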
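Assay system: AML12 hepatocytes (mouse); Probe or stimulus: oleic acid at 100 µM to induce lipid droplet formation; Dosing: compound at 6.5 µM only; Schedule: compound with oleate, overnight; Detection: fluorescence imaging, 20x objective, two fields per well; Measure: % inhibition of lipid droplet signal.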
GC-A act: GC-A stimulated cGMP production enhancers – HEK293 GC-A cells, cGMP TR-FRET, EC30 ANP, primary screen; AID 1671463, 2021; 0% at EC30 ANP, 100% saturating ANP; activation, % at 10 µM; 370,000 tested, 0.14% active; Atrial natriuretic peptide receptor 1 (Homo sapiens), P16066; in the data active means activation above about 40%
NR3A LBD binder: binders of NR3A ligand-binding domain, primary screen, biophysical, differential scanning fluorimetry, uHTS; Glutamate receptor ionotropic, NMDA 3A (GRIN3A) ligand-binding domain; Tm shift relative to glycine control, % at 25 µM; NR3A LBD differential scanning fluorimetry, Tm shift; 0% = protein alone, 100% = glycine-bound protein; 340,000 tested, 2.5% active;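 active means melting temperature shift of at least 10% of the positive control shift, at one fixed dose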
GC-B act: human GC-B receptor activators, primary screen, HEK293 GC-B cells, cGMP TR-FRET, EC30 CNP; 370,000 tested, 0.11% active; Atrial natriuretic peptide receptor 2 (Homo sapiens), P20594; activation, % at 10 µM; 0% at EC30 CNP, 100% saturating CNP;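 active means activation at 10 µM reaching about 35% in either raw or pattern-adjusted values, limit read from the data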
The depositor's hits bear a star; ? = inconclusive; · = no result shown. Sampled rows, rich in hits. Any-hit rate of the full collection: about 3%.

SMILES	JMJD2C inh	aDG glyco act	Lipid droplet	GC-A act	NR3A LBD binder	GC-B act
CCCN(C(=O)CCc1cn(CCC)c2ccccc12)c1ccc(Oc2cccnc2)cc1	·	·	·	-6.7	·	-8.3
Cc1ccsc1C(=O)Nc1ccc(OCc2ccccc2)cc1	-6.7	0.0	-9.7	-1.2	18.3*	1.9
COC(=O)[C@]12C[C@H](CC(=O)NCCc3ccccc3OC)C(=O)N(CCc3ccc(OC)c(OC)c3)C1=C[C@H](C1CCCC1)O[C@@H]2C	·	·	·	-3.2	·	-1.7
Cc1ccc(O)c(-c2cc(C(=O)Nc3ccc(S(=O)(=O)Nc4nccc(C)n4)cc3)[nH]n2)c1	2.4	-0.1	20.5	-5.7	29.5*	-8.6
COc1ccccc1Nc1nc(-c2cccc([N+](=O)[O-])c2)cs1	3.1	-0.2	-14.5	-1.1	32.5*	-5.5
O=c1n(Cc2ccccc2Cl)c2sc3c(c2c2ncnn12)CCCC3	·	0.4	·	25.1	-1.2	38.7*
Cc1ccnc(NC(=O)c2ccc([N+](=O)[O-])s2)c1	8.2	8.4*	-4.6	0.5	2.0	-0.7
COc1cc(OC)c2ccc(=O)oc2c1C(CCN1CCOCC1)c1ccc2c(c1)OCO2 (stereo not drawn)	·	-0.1	·	-24.6	15.4*	-18.6
COc1ccc(CNC(=O)Nc2ccc3c(c2)N(C)C(=O)CS3)cc1	1.7	0.2	0.0	-2.4	0.3	-0.8
Cc1ccc(-c2nc(NC(=O)c3ccc(S(=O)(=O)N(CCC#N)CCC#N)cc3)sc2-c2ccccc2)cc1	-1.3	0.5	40.4	-4.2	10.3*	5.7
CC1CCN(S(=O)(=O)c2ccc(C(=O)Nc3ccccc3-c3nc4ccccc4[nH]3)cc2)CC1	7.2	0.4	-24.7	-3.6	30.7*	6.3
NC(=O)c1cccnc1Nc1ccccc1F	13.4	-0.1	11.7	-1.3	-1.0	-15.7
Cc1[nH]n(-c2c(Cl)cc(Cl)cc2Cl)c(=O)c1C=Nc1ccc(S(=O)(=O)N2CCOCC2)cc1	-2.8	-0.3	-6.2	1.4	11.5*	-3.3
CC12CCC(C(N)C1=O)C2(C)C (stereo not drawn)	·	0.0	·	0.7	1.6	1.4
N/C(=N\S(=O)(=O)c1cc(C(F)(F)F)cc(C(F)(F)F)c1)c1ccc(Cl)cc1	1.7	0.2	-12.5	2.2	18.6*	4.5
O=C(CCNS(=O)(=O)c1ccc(OC(F)(F)F)cc1)NC1CC1	0.5	0.1	·	1.9	0.9	3.9
c1ccc(Cn2nnc3c(Nc4ccc5c(c4)OCO5)nc(C4CC4)nc32)cc1	-0.5	-0.3	-29.3	34.0	0.7	41.2*
Cc1cc(C(=O)CSc2nc3ccccc3[nH]2)c(C)n1Cc1ccco1	1.3	5.0	-1.2	-2.4	13.1*	-2.0
Fc1ccc(-c2n[nH]c(=S)n2N=Cc2ccc(OCc3ccccc3)cc2)cc1	·	·	·	-2.1	·	-4.6
CC1(C)C2CCC1(C)C(OC(=O)C[n+]1ccccc1)C2 (stereo not drawn)	-3.6	0.4	0.2	3.2	0.1	-0.9
Cc1nn(C)c(C)c1C1C(C#N)=C(N)OC2=C1C(=O)CCC2 (stereo not drawn)	-0.2	0.2	1.2	2.9	11.6*	5.0
Cc1ccccc1-c1cc(C(=O)NCc2cccc(C(F)(F)F)c2)nn1CC1CC(c2cccc([N+](=O)[O-])c2)=NO1 (stereo not drawn)	-1.5	0.9	·	-1.2	-7.0	0.0
O=C(CSc1nc(-c2cccs2)cc(C(F)(F)F)n1)NCCCn1ccnc1	-17.0	0.2	1.8	-1.7	6.6	0.3
CCN(C[C@H]1N[C@@](C)(C(=O)OC)[C@H]2C(=O)N(Cc3ccccc3)C(=O)[C@@H]12)C(=O)NC(C)C	-31.6	0.2	·	-1.4	14.0*	4.2
O=C(Nc1ccc(Cl)cc1)OCc1ccccn1	-4.6	0.1	10.6	5.5	21.6*	1.7
COc1ccc(-n2c(SCC(=O)Nc3ccc(S(=O)(=O)Nc4nccs4)cc3)nnc2-c2ccccc2)cc1	·	·	·	-1.3	·	-4.4
